# Experimental data reported in the EternaBench riboswitch data.
# Tested on: MS2 coat protein
# Test: apparent Kd, MS2 coat protein; higher = weaker binding; RNA-MaP array; FMN 200 µM where present
# Procedure, shortened: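 The apparent Kd comes from binding curves fitted cluster by cluster, filtered, and summarised as a median. Those curves followed SNAP-549-labelled MS2 coat protein from 0.7 or 1.5 nM, doubling to 3 µM, on Illumina sequencing-chip clusters where stalled E. coli RNA polymerase had transcribed the designs, without and then with constant ligand. The buffer was 100 mM Tris-HCl pH 7.5, 80 mM KCl, 4 mM MgCl2, BSA, DTT, yeast tRNA and Tween-20, and green signal was normalised to red-channel RNA signal and control-cluster median Fmax.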
# [1] = designed as: OFF switch for flavin mononucleotide, no ligand
# [2] = ligand present: flavin mononucleotide, designed as: OFF switch for flavin mononucleotide
# [3] = designed as: ON switch for flavin mononucleotide, no ligand
# [4] = ligand present: flavin mononucleotide, designed as: ON switch for flavin mononucleotide
Sequence,apparent Kd [1],apparent Kd [2],apparent Kd [3],apparent Kd [4]
AGCUAGUCAGGAUAUACGAACAUGUCGAAAGACGUGAGGGAACAUGAGGAUCACCCAUGUAGAAGGGACUAGCA,30.6 nM,36.2 nM,–,–
AGCUAGUCAGGAUAUGCGUGAAGAAUAAAACAAAUAACAACGCAGAAGGGACAUGAGGAUCACCCAUGUUAGCA,30.7 nM,19.5 nM,–,–
AGCUAUUAAUCAGGAUAUAGGGACAUGAGGAUCACCCAUGUGUACAUGAUAAAAUGUGAUCACGUCUAGAAGGGAUUACUAACA,–,–,77 nM,79.8 nM
AGCUGCCGGUCACAUGAGGAUCACCCAUGUAACCUGCAUUCACAGGAUAUGUUGGCUCCUUGCCGGCAGAAGGGUGAAGCGCCG,–,–,371 nM,107 nM
AGCUGGUGACAGCAAGAAGUUUAACAUGAGGAUCACCCAUGUAGAAGGCUGUACGGUUACCGUACAGAGGAUAUACAUAGAAAG,43.7 nM,57.5 nM,–,–
AGCUGUGGCCGAGGAUAUCAAGAACCAUGGAAAACCAUGGAACCUUGACAUGAGGAUCACCCAUGUGAGAAGGCGGUCUCAGCA,14.4 nM,11.7 nM,–,–
AGCUGUGGCCGAGGAUAUCUAACAAUCCUAACCGAAAUAUAAUCGGACAUGAGGAUCACCCAUGUAGAGAAGGCGGUCUCAGCA,92.4 nM,237 nM,–,–
AGCUGUGGCCGAGGAUAUCUAAUAACUCAAACCGAAAUAUAAUCGGACAUGAGGAUCACCCAUGUAGAGAAGGCGGUCUCAGCA,84.6 nM,154 nM,–,–
AGCUGUGGCCGAGGAUAUCUGAACUCAAUAACCGAAAUAUAAUCGGACAUGAGGAUCACCCAUGUAGAGAAGGCGGUCUCAGCA,34 nM,56.5 nM,–,–
AGCUGUGGCCGAGGAUAUCUGAACUUUCAAACCGAAAUAUAAUCGGACAUGAGGAUCACCCAUGUAGAGAAGGCGGUCUCAGCA,16 nM,13.6 nM,–,–
AGGAAACAUGAGGAUCACCCAUGUAAAUAUGGGCGAGGAUAUCGAAAGAAAAGAAAGAAACGAGAAGGCGCAAAAG,–,–,324 nM,77.7 nM
AGGAAACAUGAGGAUCACCCAUGUAAGAUAUACACAGGAUAUGCGAAAAGAAACAAAGAAGCAGAAGGGUGGAAAA,–,–,35.1 nM,21.2 nM
AGGACAAGGCAGAAGGGACAUGAGGAUCACCCAUGUACCGUGGUUCAGCAGUCAGGAUAUGCCAUAUGUAAACAUAUCGUAAGA,12.1 nM,108 nM,–,–
AGGAGAAAUGUAGGAUAUGGGCGGAUAUAUGGGCAAAGCGCAUAUAUCCGCCCAGAAGGACAUGAGGAUCACCCAUGUUUCCCU,11.1 nM,13.3 nM,–,–
AGGAGACAUGAGGAUCACCCAUGUGCACGUGGACGAGGAUAUGCUAGUAGAAGAUAGAAUGCAGAAGGCGUAAGAA,–,–,75.7 nM,76.8 nM
AGGAGGUCAGGAUAUGCAUGGCGGGACUUGCGUCGUGGCGUGCAGAAGGGACAUGAGGAUCACCCAUGUGGAGC,66.4 nM,106 nM,–,–
AGGCGACAUGAGGAUCACCCAUGUGAGGAUAUCGAACUCAACUGAGGAGAGAGUAAGGCGAGAAGGCACACAGU,22.1 nM,36.4 nM,–,–
AGGGCGAAAUGGCUCUAUGAGAUGAGAAGGGUAGGAGGGUGGAAGUACAUGAGGAUCACCCAUGUACAGGAUAUCAUGCCGAUU,6.42 nM,6.4 nM,–,–
AGGUCAACCACAGGAUAUGGCUAGCAUAGCUAGCCAGAAGGGUGGUCGUAACCAUGUAAAUACAUGAGGAUCACCCAUGUAUCC,–,–,235 nM,66.5 nM
AGGUGUCCUGAGAGAUUUCUCCACAUGAGGAUCACCCAUGUAGAGGAUAUCGACGCUGUGCGGUUCGAGAAGGCUACACUAAUU,6.85 nM,42.4 nM,–,–
AGGUUGGGAGGAUAUCCAAUAUAUGACAUGAGGAUCACCCAUGUUUCCACUCGUACCUCCGGAGAAGGCCCUUCCA,21.7 nM,23 nM,–,–

Sequence,apparent Kd [1],apparent Kd [2],apparent Kd [3],apparent Kd [4]
AGUAACAGAGGAUAUACUAUUUUAUGUGUUUAUUGUUUUAAACAUGAGGAUCACCCAUGUAGAAGGCUGAAUAA,29.4 nM,40.5 nM,–,–
AGUAACAGAGGAUAUACUAUUUUAUGUGUUUAUUGUUUUGAACAUGAGGAUCACCCAUGUAGAAGGCUGAAUAA,24.4 nM,28 nM,–,–
AGUAACAGAGGAUAUACUGUUUUAUGUGUUUAUUGUUUUGAACAUGAGGAUCACCCAUGUAGAAGGCUGAAUAA,23.3 nM,20.9 nM,–,–
AGUACUCAAAGAGUACCCAUACGGACAUGAGGAUCACCCAUGUAGGAUAUGCUACUCAAAGAGUAGUAGAAGGACAUGUUCCUC,12.4 nM,43.6 nM,–,–
AGUAUGAGAGGAUAUACUAAUAAACAUGGAAACAUGAAGGGACAUGAGGAUCACCCAUGUAGAAGGCUCGUACA,55.6 nM,177 nM,–,–
AGUCAGAGAGGAUAUACAUGGGAAAAAAAAGUAAGAUCCCUACAUGAGGAUCACCCAUGUAGAAGGCUCUGACA,28.6 nM,36 nM,–,–
AGUCCAGAAGGAUAUACAUAGGUGAAAAAAAAAAAAAAACUACAUGAGGAUCACCCAUGUAGAAGGUCUGGACA,93.5 nM,46 nM,–,–
AGUGAGCAGACAGGAUAUCCACUCAGGUCUGAGUCAACGACAUGAGGAUCACCCAUGUCCUAAAAGGAGAAGGGUCAUGGUCGU,–,–,198 nM,107 nM
AGUGUAGAGGUGAAGCGAAUUACUGAGGAUAUGACAUGAGGAUCACCCAUGUACACAUCCUCAGGUCAGAAGGCAGUGGUUCUU,5.62 nM,4.8 nM,–,–
AGUGUCAUCGAGAAGGCCUUAGGAACAUGAGGAUCACCCAUGUAACAUGGGAGGAUAUCGAUGAUACAGCUACGUUUCGUAGCA,–,–,6.51 nM,4.85 nM
AGUGUCAUCGAGAAGGCUUCAACAUGAGGAUCACCCAUGUUGUAAUAUGGGAGGAUAUCGAUGAUACAGCUACGUUUCGUAGCA,–,–,7 nM,5.03 nM
AGUGUGUUAGGAUAUCGGAUAUGCUGGAGGAGGUGGAUUUACGAGAAGGAACAUGAGGAUCACCCAUGUAGGAG,37.1 nM,35.6 nM,–,–
AGUUAAUAUCGAGGAUAUCCUCAUAAACAUGAGGAUCACCCAUGUAGAAUGGGAGAAGGCGAUAUUAACAGCAUGUUACAUGCA,–,–,210 nM,114 nM
AGUUGUUCAGGAUAUGGUGUGUUAUACAUGAGGAUCACCCAUGUGGGUCCUGGUUUGGCCUCAGAAGGGAAUGUUG,636 nM,518 nM,–,–
AGUUUGUUUGAGAAGGUGAAGUGGAAACAUGAGGAUCACCCAUGUAUUAGGAAGCCUGGUUUUGUCAAGGAUAUCGGGUAAACA,–,–,–,13.9 nM
AUAAAACAUGAGGAUCACCCAUGUAGAAACAUGGGAGGAUAUACAAAGACGAAAGUCAAAGUAGAAGGCCUAAAAG,–,–,462 nM,311 nM
AUAAAACAUGAGGAUCACCCAUGUCAACAAAAUCGAGGAUAUGGACAGACUUCGGUCUGUCCAGAAGGCGAAUAAU,–,–,13.7 nM,14.6 nM
AUAAAAGUGACAUGAGGAUCACCCAUGUGAAUUAGUAGUAGCAGAAGGCACGUGGGAAGACCAAGUGAGGAUAUGUAACUUUAG,–,–,625 nM,59.2 nM
AUAACUGUACGAGGAUAUCCAAGGGCAGCCCUAGGAGAAGGCGUACAUGAGGAUCACCCAUGUACUAUAUGGAGUUCGCUCGUG,30.7 nM,88.4 nM,–,–
AUAAUAAAGGAGGAUAUCGUAUCGGAAACGAUACGAGAAGGUCUAACAUGAGGAUCACCCAUGUUCCUCAAAUA,43.6 nM,68 nM,–,–
AUAAUGAGUCAAGGAUAUCCGAGCUGAAUGCUUGGAGAAGGUGACAUGAGGAUCACCCAUGUCUCUCCGAGCAUGGUAUUCUCA,28.4 nM,26.6 nM,–,–
